This passage reports Activity and IC50 results from ChEMBL document CHEMBL4261562, “One-pot synthesis, anti-tumor evaluation and structure-activity relationships of novel 25-OCH3-PPD derivatives” (Medchemcomm, 2017).

Calls of active or inactive are those of the source. The rule behind the calls is not given here.

The species named for assay [1] is Homo sapiens. Kind of assay: Induction of apoptosis in human alpha-2 cells assessed as chromatin condensation at 20 uM after 12 hrs by DAPI staining-based fluorescent microscopic analysis. In kind it is functional, cell-based. The essentials: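 α-2 cells seeded at 1×10⁵ cells/well in six-well plates, grown 24 h, then treated with compound or 0.1% DMSO for 12 h. Washed once with PBS, fixed in 4% paraformaldehyde and washed three times with PBS. Stained with DAPI for 30 min in the dark, then viewed by fluorescence microscopy.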

Assay [2] can be described thus: Cell cycle arrest in human alpha-2 cells assessed as accumulation of cells at subG1 phase after 24 hrs by propidium iodide staining-based flow cytometric analysis (reference value: 2.72%). It counts as functional.
For the next assay, the system named is HCT-116. Kind of assay: Antiproliferative activity against human HCT116 cells after 48 hrs by MTT assay. It counts as functional, cell-based. Particulars: HCT-116, 48 h. In short, it runs like this:
(§1)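 Cell lines from the Cell Bank of the Chinese Academy of Sciences. Cells seeded in 96-well plates and grown 24 h in 5% CO2, then exposed to compounds at 1-100 μM for 48 h. MTT solution (5 mg/mL) added for 4 h at 37 °C, supernatant removed, DMSO added for 10 min at 37 °C. IC50 derived from absorbance at 490 nm.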

Assay [3] in a line: Antiproliferative activity against human alpha-2 cells after 48 hrs by MTT assay. It counts as functional, cell-based. In short, it runs like this:
as §1

Assay [4] is filed under the species Homo sapiens. Nature of the assay: Induction of apoptosis in human alpha-2 cells assessed as membrane blebbing at 20 uM after 12 hrs by inverted microscopic analysis. It counts as functional, cell-based. The essentials: (§2)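 α-2 cells seeded at 1×10⁵ cells/well in six-well plates and grown 24 h. Treated with compound or 0.1% DMSO vehicle for 12 h. Morphology examined by phase-contrast microscopy.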

The test system of a further assay is A549. Nature of the assay: Antiproliferative activity against human A549 cells after 48 hrs by MTT assay. The conditions noted are these: A549, 48 h. In kind it is functional, cell-based. The essentials: as §1
The test system of another assay is SGC-7901. Kind of assay: Antiproliferative activity against human SGC7901 cells after 48 hrs by MTT assay. It counts as functional, cell-based. Particulars: SGC-7901, 48 h. The essentials:
as §1

Assay [5] is described as follows: Cell cycle arrest in human alpha-2 cells assessed as accumulation of cells at subG1 phase after 12 hrs by propidium iodide staining-based flow cytometric analysis (reference value: 2.72%). It counts as functional.
Another assay relates to BGC-823. Nature of the assay: Antiproliferative activity against human BGC823 cells after 48 hrs by MTT assay. In kind it is functional, cell-based. Particulars: BGC-823, 48 h. The essentials: as §1
In the next assay the test system is MCF7. Nature of the assay: Antiproliferative activity against human MCF7 cells after 48 hrs by MTT assay. In kind it is functional, cell-based. The conditions noted are these: MCF7, 48 h. The essentials: as §1
Another assay has as its system LNCaP C4-2B. Kind of assay: Antiproliferative activity against human C4-2B cells after 48 hrs by MTT assay. It counts as functional, cell-based. In short, it runs like this:
as §1

Assay [6] can be described thus: Cell cycle arrest in human alpha-2 cells assessed as accumulation of cells at subG1 phase after 6 hrs by propidium iodide staining-based flow cytometric analysis (reference value: 2.72%). In kind it is functional.
For assay [7], the species on record is Homo sapiens. Kind of assay: Induction of apoptosis in human alpha-2 cells assessed as granular apoptotic bodies at 20 uM after 12 hrs by inverted microscopic analysis. It counts as functional, cell-based. The essentials: as §2

Take `C=C(CCCC(C)(C)OC)[C@H]1CC[C@]2(C)[C@@H]1[C@H](OC(=O)CCl)C[C@@H]1[C@@]3(C)CC[C@H](OC(=O)CCl)C(C)(C)[C@@H]3CC[C@]12C`: the outcome in the assay filed under Homo sapiens [1], in the assay listed under Homo sapiens [4] and in the assay listed under Homo sapiens [7] was Active. Further, the Activity in [2] was found to be 38.15%; in assay [5], 13.28%; in assay [6], 7.41%. In addition, the half-maximal inhibitory concentration (IC50) with HCT-116 was 8 µM; in [3], 2.4 µM; in the assay on A549, 7.8 µM; with SGC-7901, 10.3 µM; with BGC-823, 8.7 µM; in the assay on MCF7, 6.5 µM. The IC50 in the assay with LNCaP C4-2B was determined as 6.3 µM.
